Measurements from ChEMBL document CHEMBL4043246, “Discovery of novel [1,2,4]triazolo[4,3-a]quinoxaline aminophenyl derivatives as BET inhibitors for cancer treatment” (Bioorg Med Chem Lett, 2017).

Key:
[1] = Cell cycle arrest in human TY82 cells assessed as accumulation at sub-G1 phase at 1 uM after 24 hrs by DAPI staining based assay (reference value: 6%); format: functional
[2] = target: Bromodomain-containing protein 9 (Homo sapiens) (UniProt Q9H8M2); experiment: Inhibition of human partial length BRD9 (R130 to V259 residues) expressed in bacterial expression system assessed as residual activity at 500 nM relative to control by BROMOscan assay
[3] = target: ATPase family AAA domain-containing protein 2B (Homo sapiens) (UniProt Q9ULI0); experiment: Inhibition of human partial length ATAD2B (Q955 to R1082 residues) expressed in bacterial expression system assessed as residual activity at 500 nM relative to control by BROMOscan assay
Sequence of ATPase family AAA domain-containing protein 2B (Homo sapiens) (Q9ULI0 whole entry, the tested form may be a part): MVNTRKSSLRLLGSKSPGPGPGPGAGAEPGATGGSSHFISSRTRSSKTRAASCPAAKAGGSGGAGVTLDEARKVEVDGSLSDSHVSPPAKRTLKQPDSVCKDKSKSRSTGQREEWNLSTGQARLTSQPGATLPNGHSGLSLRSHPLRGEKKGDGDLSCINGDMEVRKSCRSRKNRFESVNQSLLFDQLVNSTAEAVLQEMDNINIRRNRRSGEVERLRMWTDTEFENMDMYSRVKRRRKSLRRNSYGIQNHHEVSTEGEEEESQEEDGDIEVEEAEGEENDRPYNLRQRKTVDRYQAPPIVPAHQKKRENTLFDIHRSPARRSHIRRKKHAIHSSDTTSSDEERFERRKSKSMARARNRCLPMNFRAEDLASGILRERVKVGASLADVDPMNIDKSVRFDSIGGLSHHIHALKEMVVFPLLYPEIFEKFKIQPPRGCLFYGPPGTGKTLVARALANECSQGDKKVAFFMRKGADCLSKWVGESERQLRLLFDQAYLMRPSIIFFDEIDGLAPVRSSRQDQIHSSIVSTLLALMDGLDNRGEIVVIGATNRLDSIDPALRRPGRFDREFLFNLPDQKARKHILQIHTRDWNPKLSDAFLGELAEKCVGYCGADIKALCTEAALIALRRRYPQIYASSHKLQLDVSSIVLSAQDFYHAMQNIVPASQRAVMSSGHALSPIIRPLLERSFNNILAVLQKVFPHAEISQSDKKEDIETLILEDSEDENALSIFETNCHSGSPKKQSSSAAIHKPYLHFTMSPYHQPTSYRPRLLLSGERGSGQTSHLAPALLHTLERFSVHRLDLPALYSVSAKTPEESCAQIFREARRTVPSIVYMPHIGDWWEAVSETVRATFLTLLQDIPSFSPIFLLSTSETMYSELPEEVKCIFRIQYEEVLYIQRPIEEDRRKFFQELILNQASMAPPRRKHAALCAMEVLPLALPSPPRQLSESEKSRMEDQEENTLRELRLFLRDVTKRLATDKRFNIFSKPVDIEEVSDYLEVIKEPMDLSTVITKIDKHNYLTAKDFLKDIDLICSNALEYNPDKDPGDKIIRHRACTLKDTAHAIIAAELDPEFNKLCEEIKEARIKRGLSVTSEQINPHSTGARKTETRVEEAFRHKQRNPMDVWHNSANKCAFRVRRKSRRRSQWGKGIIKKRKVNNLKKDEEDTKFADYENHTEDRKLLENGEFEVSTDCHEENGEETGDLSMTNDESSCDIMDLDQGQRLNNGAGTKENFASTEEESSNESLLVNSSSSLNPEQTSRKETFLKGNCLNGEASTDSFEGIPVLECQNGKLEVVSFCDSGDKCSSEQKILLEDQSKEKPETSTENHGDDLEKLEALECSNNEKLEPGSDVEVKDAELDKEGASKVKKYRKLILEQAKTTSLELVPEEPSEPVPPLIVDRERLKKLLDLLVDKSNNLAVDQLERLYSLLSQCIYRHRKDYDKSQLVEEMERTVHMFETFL

[4] = target: Bromodomain and PHD finger-containing protein 3 (Homo sapiens) (UniProt Q9ULD4); experiment: Inhibition of human partial length BRPF3 (E588 to G701 residues) expressed in bacterial expression system assessed as residual activity at 500 nM relative to control by BROMOscan assay
[5] = Cell cycle arrest in human TY82 cells assessed as accumulation at G1 phase at 1 uM after 24 hrs by DAPI staining based assay (reference value: 73%); format: functional
[6] = Cell cycle arrest in human TY82 cells assessed as accumulation at G2/M phase at 3 uM after 24 hrs by DAPI staining based assay (reference value: 9%); format: functional
[7] = target: Chromatin remodeling regulator CECR2 (Homo sapiens) (UniProt Q9BXF3); experiment: Inhibition of human partial length CECR2 (P423 to D543 residues) expressed in bacterial expression system assessed as residual activity at 500 nM relative to control by BROMOscan assay
Sequence of Chromatin remodeling regulator CECR2 (Homo sapiens) (Q9BXF3 whole entry, looked up, the tested form may be a part): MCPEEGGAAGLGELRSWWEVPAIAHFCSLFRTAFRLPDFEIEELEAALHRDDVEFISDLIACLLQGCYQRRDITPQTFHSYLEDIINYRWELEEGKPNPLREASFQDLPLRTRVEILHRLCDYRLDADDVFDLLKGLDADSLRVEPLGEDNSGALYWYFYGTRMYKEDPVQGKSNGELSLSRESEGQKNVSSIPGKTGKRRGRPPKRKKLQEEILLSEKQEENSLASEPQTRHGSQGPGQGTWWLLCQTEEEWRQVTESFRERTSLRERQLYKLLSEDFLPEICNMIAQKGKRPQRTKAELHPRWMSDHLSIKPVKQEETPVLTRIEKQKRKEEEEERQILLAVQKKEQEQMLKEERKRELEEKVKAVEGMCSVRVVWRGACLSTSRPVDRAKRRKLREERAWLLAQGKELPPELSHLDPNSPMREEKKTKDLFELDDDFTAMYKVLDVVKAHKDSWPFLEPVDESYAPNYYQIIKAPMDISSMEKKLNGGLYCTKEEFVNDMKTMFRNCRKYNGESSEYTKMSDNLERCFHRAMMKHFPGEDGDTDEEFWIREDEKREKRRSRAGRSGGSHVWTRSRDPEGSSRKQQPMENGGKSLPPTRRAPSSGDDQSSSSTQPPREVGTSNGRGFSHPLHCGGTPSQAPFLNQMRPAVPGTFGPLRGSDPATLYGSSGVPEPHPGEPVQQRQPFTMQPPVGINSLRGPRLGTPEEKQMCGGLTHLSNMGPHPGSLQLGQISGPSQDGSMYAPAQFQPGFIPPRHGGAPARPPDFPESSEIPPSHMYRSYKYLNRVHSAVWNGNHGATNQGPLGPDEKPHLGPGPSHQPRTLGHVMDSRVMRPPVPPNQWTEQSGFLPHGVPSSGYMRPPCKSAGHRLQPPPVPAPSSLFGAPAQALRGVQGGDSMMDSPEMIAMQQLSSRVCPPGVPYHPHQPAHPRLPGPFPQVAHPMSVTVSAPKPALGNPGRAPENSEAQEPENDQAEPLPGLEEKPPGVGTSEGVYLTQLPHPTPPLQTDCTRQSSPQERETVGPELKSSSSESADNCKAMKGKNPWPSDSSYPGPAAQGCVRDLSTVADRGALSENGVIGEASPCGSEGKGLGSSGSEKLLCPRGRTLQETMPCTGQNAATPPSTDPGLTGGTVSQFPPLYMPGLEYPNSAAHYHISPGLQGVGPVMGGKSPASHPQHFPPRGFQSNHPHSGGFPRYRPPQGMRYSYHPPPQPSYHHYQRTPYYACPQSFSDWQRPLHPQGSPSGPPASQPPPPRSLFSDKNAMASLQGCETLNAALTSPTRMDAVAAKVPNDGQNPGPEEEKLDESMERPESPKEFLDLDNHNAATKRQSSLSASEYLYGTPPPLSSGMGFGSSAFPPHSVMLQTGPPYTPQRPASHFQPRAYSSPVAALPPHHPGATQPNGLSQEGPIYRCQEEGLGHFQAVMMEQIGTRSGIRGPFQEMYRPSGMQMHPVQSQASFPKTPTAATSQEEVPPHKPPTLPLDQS

[8] = Cell cycle arrest in human TY82 cells assessed as accumulation at sub-G1 phase at 10 uM after 24 hrs by DAPI staining based assay (reference value: 6%); format: functional
[9] = Cell cycle arrest in human TY82 cells assessed as accumulation at sub-G1 phase at 3 uM after 24 hrs by DAPI staining based assay (reference value: 6%); format: functional
Rattus norvegicus = experiment: Cmax in rat at 20 mg/kg, po; format: ADME, organism-based; parameters: dose 20 mg/kg, route oral; settings: in vivo
In short: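 Peak plasma level after single oral dosing in rat at 5 or 20 mg/kg. Cmax is given in mg/mL as printed, with Tmax in hours.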

[10] = target: Transcription initiation factor TFIID subunit 1-like (Homo sapiens) (UniProt Q8IZX4); experiment: Inhibition of human partial length TAF1L BD2 (Q1523 to D1654 residues) expressed in bacterial expression system assessed as residual activity at 500 nM relative to control by BROMOscan assay
[11] = target: Bromodomain and WD repeat-containing protein 1 (Homo sapiens) (UniProt Q9NSI6); experiment: Inhibition of human partial length WDR9 BD2 (A1310 to E1430 residues) expressed in bacterial expression system assessed as residual activity at 500 nM relative to control by BROMOscan assay
[12] = target: Bromodomain-containing protein 1 (Homo sapiens) (UniProt O95696); experiment: Inhibition of human partial length BRD1 (E556 to A688 residues) expressed in bacterial expression system assessed as residual activity at 500 nM relative to control by BROMOscan assay
Sequence of Bromodomain-containing protein 1 (Homo sapiens) (O95696 whole entry, the tested form may be a part): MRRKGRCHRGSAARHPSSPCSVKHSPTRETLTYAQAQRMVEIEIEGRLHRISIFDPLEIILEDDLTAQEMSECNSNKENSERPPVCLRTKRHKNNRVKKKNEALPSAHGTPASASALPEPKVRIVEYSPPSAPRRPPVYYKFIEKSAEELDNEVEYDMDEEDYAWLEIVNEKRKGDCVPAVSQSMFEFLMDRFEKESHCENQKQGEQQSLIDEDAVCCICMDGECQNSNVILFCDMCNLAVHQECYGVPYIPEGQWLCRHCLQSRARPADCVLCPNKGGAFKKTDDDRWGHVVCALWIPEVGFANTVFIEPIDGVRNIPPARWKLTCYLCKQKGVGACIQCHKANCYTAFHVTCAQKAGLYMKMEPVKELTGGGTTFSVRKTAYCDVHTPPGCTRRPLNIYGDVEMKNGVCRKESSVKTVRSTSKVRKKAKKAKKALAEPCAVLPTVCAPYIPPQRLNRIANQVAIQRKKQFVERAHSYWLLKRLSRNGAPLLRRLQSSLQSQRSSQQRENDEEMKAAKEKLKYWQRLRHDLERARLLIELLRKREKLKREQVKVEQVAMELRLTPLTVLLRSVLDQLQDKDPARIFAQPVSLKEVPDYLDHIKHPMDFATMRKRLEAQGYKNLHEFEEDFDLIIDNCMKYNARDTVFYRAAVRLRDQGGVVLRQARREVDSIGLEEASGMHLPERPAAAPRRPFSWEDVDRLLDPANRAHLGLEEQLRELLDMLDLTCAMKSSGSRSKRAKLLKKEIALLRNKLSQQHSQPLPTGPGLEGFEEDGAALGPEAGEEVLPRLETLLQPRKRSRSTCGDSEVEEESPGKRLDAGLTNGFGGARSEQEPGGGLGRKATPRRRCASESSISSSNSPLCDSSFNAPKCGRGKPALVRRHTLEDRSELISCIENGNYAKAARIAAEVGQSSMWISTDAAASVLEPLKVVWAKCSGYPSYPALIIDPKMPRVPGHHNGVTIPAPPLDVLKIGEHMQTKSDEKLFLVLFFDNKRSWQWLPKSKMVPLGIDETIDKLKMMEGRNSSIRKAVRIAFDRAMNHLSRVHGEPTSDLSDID

[13] = target: T1, Bromodomain-containing protein 4 (Homo sapiens, UniProt O60885); experiment: Inhibition of human partial length BRD4 BD2 (K333 to E460 residues) expressed in bacterial expression system assessed as residual activity at 500 nM relative to control by BROMOscan assay
[14] = target: T1, Bromodomain-containing protein 4; experiment: Inhibition of BRD4 in human TY82 cells assessed as decrease in c-MYC expression level after 24 hrs by Western blot analysis; format: cell-based
In short: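 Ty-82 cells at 70% confluency were treated with varying compound concentrations for 24 h. Samples were run on 12% SDS-PAGE and transferred to nitrocellulose. Membranes were blocked in PBS/1% BSA/0.1% Tween 20 for 1 h, probed with c-MYC antibodies, and detected by chemiluminescence.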

[15] = target: SWI/SNF-related matrix-associated actin-dependent regulator of chromatin subfamily A member 2 (Homo sapiens) (UniProt P51531); experiment: Inhibition of human partial length SMARCA2 (S1377 to Q1486 residues) expressed in bacterial expression system assessed as residual activity at 500 nM relative to control by BROMOscan assay
[16] = Cell cycle arrest in human TY82 cells assessed as accumulation at G1 phase at 3 uM after 24 hrs by DAPI staining based assay (reference value: 73%); format: functional
[17] = target: Bromodomain adjacent to zinc finger domain protein 2A (Homo sapiens) (UniProt Q9UIF9); experiment: Inhibition of human partial length BAZ2A (M1792 to L1905 residues) expressed in bacterial expression system assessed as residual activity at 500 nM relative to control by BROMOscan assay
[18] = target: Bromodomain testis-specific protein (Homo sapiens) (UniProt Q58F21); experiment: Inhibition of human partial length BRDT BD1 (N21 to E137 residues) expressed in bacterial expression system assessed as residual activity at 500 nM relative to control by BROMOscan assay
[19] = target: Bromodomain-containing protein 2 (Homo sapiens) (UniProt P25440); experiment: Inhibition of human partial length BRD2 BD2 (E348 to D455 residues) expressed in bacterial expression system assessed as residual activity at 500 nM relative to control by BROMOscan assay
Sequence of Bromodomain-containing protein 2 (Homo sapiens) (P25440 whole entry, looked up, the tested form may be a part): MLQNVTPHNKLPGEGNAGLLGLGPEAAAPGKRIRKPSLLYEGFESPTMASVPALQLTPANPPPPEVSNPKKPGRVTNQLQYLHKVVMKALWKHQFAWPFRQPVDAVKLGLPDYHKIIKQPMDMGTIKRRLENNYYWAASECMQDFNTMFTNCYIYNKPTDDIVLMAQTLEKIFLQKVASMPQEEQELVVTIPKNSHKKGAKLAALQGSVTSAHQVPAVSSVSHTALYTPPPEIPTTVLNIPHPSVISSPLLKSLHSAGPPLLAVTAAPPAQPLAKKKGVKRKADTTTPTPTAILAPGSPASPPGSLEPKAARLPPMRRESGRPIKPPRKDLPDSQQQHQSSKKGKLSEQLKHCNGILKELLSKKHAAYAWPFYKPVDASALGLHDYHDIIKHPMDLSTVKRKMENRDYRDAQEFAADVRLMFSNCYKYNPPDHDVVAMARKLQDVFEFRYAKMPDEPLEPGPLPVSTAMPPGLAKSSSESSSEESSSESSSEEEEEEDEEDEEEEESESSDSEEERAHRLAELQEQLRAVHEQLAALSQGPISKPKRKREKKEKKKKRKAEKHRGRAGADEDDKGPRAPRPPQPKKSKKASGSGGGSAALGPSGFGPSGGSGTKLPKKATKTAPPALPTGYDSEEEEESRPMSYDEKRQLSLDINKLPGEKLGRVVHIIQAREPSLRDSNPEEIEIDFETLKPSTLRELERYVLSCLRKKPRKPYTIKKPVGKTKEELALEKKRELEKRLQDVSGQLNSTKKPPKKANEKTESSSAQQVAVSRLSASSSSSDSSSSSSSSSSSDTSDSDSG

[20] = target: Transcription intermediary factor 1-alpha (Homo sapiens) (UniProt O15164); experiment: Inhibition of human partial length TRIM24-phd-bromo (P790 to P977 residues) expressed in bacterial expression system assessed as residual activity at 500 nM relative to control by BROMOscan assay
[21] = Cell cycle arrest in human TY82 cells assessed as accumulation at S phase at 3 uM after 24 hrs by DAPI staining based assay (reference value: 11%); format: functional
[22] = target: Bromodomain-containing protein 2 (Homo sapiens) (UniProt P25440); experiment: Inhibition of human partial length BRD2 BD1 (K71 to N194 residues) expressed in bacterial expression system assessed as residual activity at 500 nM relative to control by BROMOscan assay
[23] = target: Bromodomain adjacent to zinc finger domain protein 2B (Homo sapiens) (UniProt Q9UIF8); experiment: Inhibition of human partial length BAZ2B (S2054 to S2168 residues) expressed in bacterial expression system assessed as residual activity at 500 nM relative to control by BROMOscan assay
[24] = Stability in rat liver microsomes assessed as parent compound remaining after 30 mins; format: ADME, microsome; settings: read-out: Stability
In short: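 Incubated in vitro with mouse, rat or human liver microsomes for 30 minutes. Result expressed as percent of parent compound remaining.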

[25] = AUCt in rat at 20 mg/kg, po; format: ADME, organism-based; settings: in vivo
In short: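 Rat pharmacokinetics with single dosing, either intravenous at 2 mg/kg or oral at 5 or 20 mg/kg. AUC is reported both to the last time point (AUCt) and extrapolated to infinity, in ug.hr/mL.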

[26] = target: Histone acetyltransferase KAT2B (Homo sapiens) (UniProt Q92831); experiment: Inhibition of human partial length PCAF (G715 to D831 residues) expressed in bacterial expression system assessed as residual activity at 500 nM relative to control by BROMOscan assay

## Cc1nnc2c(Nc3cccc(CNC(=O)C(C)C)c3)nc3ccccc3n12
[1]
  Activity: 5%
[2]
  Activity: 61%
[3]
  Activity: 96%
[4]
  Activity: 87%
[5]
  Activity: 81%
[6]
  Activity: 4%
[7]
  Activity: 88%
[8]
  Activity: 5%
[9]
  Activity: 4%
Rattus norvegicus
  Cmax: 4600 ng/mL
[10]
  Activity: 83%
[11]
  Activity: 100%
[12]
  Activity: 100%
[13]
  Activity: 16%
[14]
  inhibition: Dose-dependent effect
[15]
  Activity: 100%
[16]
  Activity: 89%
[17]
  Activity: 85%
[18]
  Activity: 19%
[19]
  Activity: 19%
[20]
  Activity: 100%
[21]
  Activity: 2%
[22]
  Activity: 11%
[23]
  Activity: 93%
[24]
  remaining at 0.5 h: 5%
[25]
  AUC(0-t): 20600 ng·h/mL
[26]
  Activity: 91%
